Results taken from ChEMBL document CHEMBL1921681, “Difluoromethylbenzoxazole pyrimidine thioether derivatives: a novel class of potent non-nucleoside HIV-1 reverse transcriptase inhibitors” (J Med Chem, 2011).
≈ marks a conversion by molar mass, not a printed value.

Legend:
[1] = Selectivity ratio of CC50 for mock-infected human MT4 cells to EC50 for Human immunodeficiency virus 1 3B infected in human MT4 cells; format: ADME, cell-based; conditions: read-out: Ratio CC50/EC50
Method in brief: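 Ratio of two values run in parallel. CC50 came from mock-infected CMV-EGFP MT4 cells (150 000 cells/mL, 3 days, EGFP fluorescence). EC50 came from MT4-LTR-EGFP cells (150 000 cells/mL) infected with HIV-1 IIIB at MOI 0.01 with or without inhibitor, with replication read as EGFP fluorescence after 3 days. SI = CC50/EC50.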

[2] = Aqueous solubility of the compound; format: physicochemical; conditions: buffer
[3] = Cytotoxicity against mock infected human MT4 cells after 3 days by EGFP fluorescence microscopic analysis; format: cell-based
Method in brief: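 Mock-infected MT4 cells stably carrying a CMV-EGFP reporter, seeded at 150 000 cells/mL and cultured with or without serial compound concentrations. MT4 cells kept in RPMI 1640 with 10% heat-inactivated FCS, 2 mM L-glutamine, 0.1% NaHCO3, gentamicin and G418, at 37 °C under 5% CO2. After 3 days, proliferation was read as EGFP fluorescence, giving CC50.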

[4] = target: Cytochrome P450 3A4 (Homo sapiens, UniProt P08684); assay: Inhibition of CYP3A4; format: ADME
[5] = system: Human immunodeficiency virus 1; assay: Antiviral activity against Human immunodeficiency virus 1 HXB2 harboring reverse transcriptase K103N and Y181C mutant infected in human MT4 cells stably transformed with HIV1 LTR-EGFP after 3 days by fluorescence microscopic analysis; format: functional, organism-based; conditions: Human immunodeficiency virus 1, HXB2, MT4, 72 h
[6] = Lipophilicity, log D of the compound; format: physicochemical; conditions: octanol/water
[7] = Metabolic stability of the compound in human liver microsomes after 15 mins; format: ADME, Microsome; conditions: read-out: Stability
[8] = Apparent permeability of the compound across human Caco2 cells; format: ADME, cell-based; conditions: Caco-2
[9] = target: Cytochrome P450 2D6 (Homo sapiens, UniProt P10635); assay: Inhibition of CYP2D6; format: ADME
[10] = system: Human immunodeficiency virus 1; assay: Antiviral activity against Human immunodeficiency virus 1 3B infected in human MT4 cells stably transformed with HIV1 LTR-EGFP after 3 days by fluorescence microscopic analysis; format: functional, organism-based; conditions: MT4, 72 h
Method in brief: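 MT4 cells carrying an HIV LTR-EGFP reporter (150 000 cells/mL) infected with HIV-1 IIIB at MOI 0.01, with or without graded inhibitor concentrations. After 3 days, replication read as EGFP fluorescence and expressed as EC50. Cell line maintained in RPMI 1640 with 10% heat-inactivated FCS, 2 mM L-glutamine, gentamicin, G418, at 37 °C, 5% CO2.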

[11] = Dissociation constant, pKa of the compound; format: physicochemical
[12] = target: Cytochrome P450 2C9 (Homo sapiens, UniProt P11712); assay: Inhibition of CYP2C9; format: ADME
[13] = system: Human immunodeficiency virus 1; assay: Selectivity ratio of EC50 for Human immunodeficiency virus 1 HXB2 harboring reverse transcriptase K103N and Y181C mutant infected in human MT4 cells to EC50 for Human immunodeficiency virus 1 3B infected in human MT4 cells; format: functional

Sequence of Cytochrome P450 2C9 (P11712 whole entry): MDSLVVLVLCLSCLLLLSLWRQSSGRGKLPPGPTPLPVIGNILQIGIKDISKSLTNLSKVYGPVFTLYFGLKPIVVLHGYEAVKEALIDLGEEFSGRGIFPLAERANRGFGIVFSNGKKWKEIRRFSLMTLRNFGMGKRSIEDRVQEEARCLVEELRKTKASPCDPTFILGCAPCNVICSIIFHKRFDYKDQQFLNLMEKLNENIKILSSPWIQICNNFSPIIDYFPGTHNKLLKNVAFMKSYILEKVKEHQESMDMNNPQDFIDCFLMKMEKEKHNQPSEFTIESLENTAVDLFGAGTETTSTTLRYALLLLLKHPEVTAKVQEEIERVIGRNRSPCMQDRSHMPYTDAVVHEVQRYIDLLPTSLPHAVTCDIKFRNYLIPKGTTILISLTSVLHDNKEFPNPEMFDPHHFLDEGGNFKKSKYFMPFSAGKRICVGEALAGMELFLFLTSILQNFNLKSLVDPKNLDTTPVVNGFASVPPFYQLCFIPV
Sequence of Cytochrome P450 2D6 (P10635 whole entry): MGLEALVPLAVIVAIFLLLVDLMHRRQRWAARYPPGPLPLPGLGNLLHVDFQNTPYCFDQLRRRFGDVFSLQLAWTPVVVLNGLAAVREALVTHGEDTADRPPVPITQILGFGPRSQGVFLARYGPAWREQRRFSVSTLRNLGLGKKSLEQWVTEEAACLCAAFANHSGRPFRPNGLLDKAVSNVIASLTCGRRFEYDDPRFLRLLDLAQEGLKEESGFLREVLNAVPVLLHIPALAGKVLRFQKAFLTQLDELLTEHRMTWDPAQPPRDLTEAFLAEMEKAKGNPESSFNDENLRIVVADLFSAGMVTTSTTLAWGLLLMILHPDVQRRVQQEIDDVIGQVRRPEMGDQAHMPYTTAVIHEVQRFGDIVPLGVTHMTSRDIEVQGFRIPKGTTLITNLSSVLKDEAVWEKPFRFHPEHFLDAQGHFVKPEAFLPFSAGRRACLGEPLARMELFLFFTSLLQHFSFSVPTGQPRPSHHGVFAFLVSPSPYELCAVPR
Sequence of Cytochrome P450 3A4 (P08684 whole entry): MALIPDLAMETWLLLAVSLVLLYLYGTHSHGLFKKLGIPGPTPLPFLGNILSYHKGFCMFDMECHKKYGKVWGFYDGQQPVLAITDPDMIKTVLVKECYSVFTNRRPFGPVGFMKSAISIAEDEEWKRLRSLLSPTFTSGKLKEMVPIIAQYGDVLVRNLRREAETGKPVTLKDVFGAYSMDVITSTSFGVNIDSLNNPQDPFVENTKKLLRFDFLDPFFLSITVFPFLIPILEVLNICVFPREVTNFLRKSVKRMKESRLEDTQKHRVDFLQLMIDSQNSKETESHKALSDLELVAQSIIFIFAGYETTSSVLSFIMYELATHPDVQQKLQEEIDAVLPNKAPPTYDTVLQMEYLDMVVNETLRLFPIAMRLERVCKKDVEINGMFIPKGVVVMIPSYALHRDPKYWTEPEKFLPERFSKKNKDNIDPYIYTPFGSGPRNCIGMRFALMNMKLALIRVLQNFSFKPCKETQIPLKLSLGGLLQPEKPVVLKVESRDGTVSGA

SMILES | selectivity ratio [1] | CC50 at 72 h [3] | EC50 [5] | EC50 [10] | further results
Cc1ccnc(SC(F)(F)c2nc3ccccc3o2)n1 | > 800 | > 100 µM | 67 µM | 0.11 µM | solubility [2]: 200 µM (≈ 58.7 µg/mL); inhibition (INH) [4]: < 30%; logD [6]: 3.9; remaining at 0.25 h [7]: 90%; Papp [8]: 34.6 ×10⁻⁶ cm/s; inhibition (INH) [9]: < 30%; pKa [11]: 3.6; inhibition (INH) [12]: < 30%
Nc1ccnc(SC(F)(F)c2nc3ccccc3o2)n1 | 129 | 33.5 µM | > 33 µM | 0.26 µM | –
Cc1ccnc(SC(F)(F)c2nc3cccc(C)c3o2)n1 | > 490 | > 98.4 µM | 55.4 µM | 0.2 µM | –
Cc1ccnc(SC(F)(F)c2nc3c(Cl)cccc3o2)n1 | > 1000 | > 98.4 µM | 79 µM | 0.098 µM | Ratio EC50 [13]: 30
CC(=O)Nc1ccnc(SC(F)(F)c2nc3ccccc3o2)n1 | > 2.3 | > 98.4 µM | > 98.4 µM | 43.3 µM | –
Nc1ccnc(SC(F)(F)c2nc3c(Cl)cccc3o2)n1 | < 1 | 28.8 µM | > 28 µM | > 28 µM | Ratio EC50 [13]: 30
Cc1cccc2oc(C(F)(F)Sc3nccc(N)n3)nc12 | 24 | 20 µM | > 20 µM | 0.83 µM | –
COCc1ccnc(SC(F)(F)c2nc3ccccc3o2)n1 | > 142 | > 98.4 µM | > 98.4 µM | 0.66 µM | –
FC(F)(Sc1ncccn1)c1nc2ccccc2o1 | – | – | – | 3.14 µM | –
FC(F)(Sc1nccc(C2CC2)n1)c1nc2ccccc2o1 | 484 | 77.5 µM | 67.9 µM | 0.16 µM | –
c1cnc(SCc2nc3ccccc3o2)nc1 | – | – | – | 35.3 µM | –
Cc1ccnc(SC(F)(F)c2nc3c(C)cccc3o2)n1 | > 570 | > 98.4 µM | > 98.4 µM | 0.17 µM | –
CCc1ccnc(SC(F)(F)c2nc3ccccc3o2)n1 | > 15000 | > 98 µM | 57 µM | 0.0064 µM | –
Cc1ccnc(S(=O)(=O)C(F)(F)c2nc3ccccc3o2)n1 | 8 | 61 µM | > 61 µM | 7.9 µM | –
Cc1ccnc(SC(F)(F)c2nc3cccc(Cl)c3o2)n1 | > 700 | > 98.4 µM | 60 µM | 0.14 µM | Ratio EC50 [13]: 30
CC(C)c1ccnc(SC(F)(F)c2nc3ccccc3o2)n1 | > 774 | > 98.4 µM | > 98.4 µM | 0.13 µM | –
Cc1cc(C)nc(SC(F)(F)c2nc3ccccc3o2)n1 | > 100 | > 98.4 µM | 77.2 µM | 0.95 µM | pKa [11]: 1.3
